Laboratory results as given in ChEMBL document CHEMBL2046392, “Synthesis and evaluation of carbocyanine dyes as PRMT inhibitors and imaging agents” (Eur J Med Chem, 2012).
The source made the active and inactive calls. The calls are words filed in the database; no cut-off is given here.

Assays:
[1] = target: Protein arginine N-methyltransferase 1 (Homo sapiens) (UniProt Q99873); assay: Inhibition of His-tagged PRMT1 expressed in Escherichia coli BL21(DE3) cells assessed as residual activity using [14C]-S-adenosyl-L-methionine and histone H4 peptide at 100 uM after 8 mins by scintillation counting
Outline: (§1)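 50 mM HEPES pH 8.0, 0.5 mM DTT, 1 mM EDTA, 50 mM NaCl, 30°C; 2 μM H4(1-20), 5 μM [14C]AdoMet, inhibitor preincubated 5 min, started with 0.05 μM enzyme, 8 min; P81 filter binding, scintillation.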

[2] = Inhibition of His-tagged PRMT1 Y152A mutant expressed in Escherichia coli BL21(DE3) cells assessed as residual activity using [14C]-S-adenosyl-L-methionine and histone H4 peptide at 4 uM measured after 8 mins by scintillation counting; outline: as §1
[3] = target: Protein arginine N-methyltransferase 5 (Homo sapiens, UniProt O14744); assay: Inhibition of His6X-tagged PRMT5 expressed in Escherichia coli BL21(DE3) cells using [14C]-S-adenosyl-L-methionine and histone H4 peptide after 8 mins by scintillation counting
[4] = Cellular uptake in human HeLa cell nucleus after 6 hrs by bright field microscopic analysis; format: ADME, cell-based
Outline: (§2)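 HeLa cells seeded on coverglass overnight, treated with 0, 2 or 5 μM for 6 h (DMSO control), fixed 10 min in 4% paraformaldehyde at room temperature. Bright-field images under visible light; NIR fluorescence by confocal microscopy with 633 nm excitation and 715–785 nm long-pass emission.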

[5] = Cellular uptake in human HeLa cell cytoplasmic vesicles at 2 to 5 uM after 6 hrs by bright field microscopic analysis; format: ADME, cell-based; outline: as §2
[6] = Cellular uptake in human HeLa cell around nucleus at 2 to 5 uM after 6 hrs by fluorescent microscopic analysis; format: ADME, cell-based; outline: as §2
[7] = Cellular uptake in human HeLa cell nucleus at 2 to 5 uM after 6 hrs by fluorescent microscopic analysis; format: ADME, cell-based; outline: as §2
[8] = Cellular uptake in human HeLa cell cytoplasmic vesicles at 2 to 5 uM after 6 hrs by fluorescent microscopic analysis; format: ADME, cell-based; outline: as §2
HeLa [9] = assay: Cell cycle arrest in human HeLa cells assessed as accumulation at S phase after 24 hrs by propidium iodide staining-based flow cytometric analysis (reference value: 12.2%); format: functional
Outline: (§3)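 HeLa cells (1 × 10^6, exponential growth) exposed to compound for 24 or 48 h; collected, fixed in ice-cold 70% ethanol, stored at 4°C, rinsed in PBS, stained with 40 μg/ml propidium iodide plus RNase A; DNA content by flow cytometry, cell-cycle subpopulations as percentages. Tested at 0.3, 1, 2.5 and 5 μM (24 h).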

HeLa [10] = assay: Cell cycle arrest in human HeLa cells assessed as accumulation at S phase at 1 uM after 24 hrs by propidium iodide staining-based flow cytometric analysis (reference value: 12.2%); format: functional; outline: as §3
HeLa [11] = assay: Cell cycle arrest in human HeLa cells assessed as accumulation at G1 phase at 1 uM after 24 hrs by propidium iodide staining-based flow cytometric analysis (reference value: 57.2%); format: functional; outline: as §3
HeLa [12] = assay: Cell cycle arrest in human HeLa cells assessed as accumulation at G2/M phase at 1 uM after 24 hrs by propidium iodide staining-based flow cytometric analysis (reference value: 29.2%); format: functional; outline: as §3
HeLa [13] = assay: Induction of apoptosis in human HeLa cells assessed as increase in sub-G1 peak at 2.5 to 5 uM after 48 hrs by propidium iodide staining-based flow cytometric analysis; format: functional, cell-based; outline: as §3
[14] = target: Protein arginine N-methyltransferase 1 (Homo sapiens) (UniProt Q99873); settings: 4 uM
[15] = target: Protein arginine N-methyltransferase 3 (Homo sapiens, UniProt O60678); assay: Inhibition of His6X-tagged PRMT3 expressed in Escherichia coli BL21(DE3) cells using [14C]-S-adenosyl-L-methionine and R4 peptide after 8 mins by scintillation counting
[16] = target: Protein arginine N-methyltransferase 6 (Homo sapiens, UniProt Q96LA8); assay: Inhibition of His6X-tagged PRMT6 expressed in Escherichia coli BL21(DE3) cells using [14C]-S-adenosyl-L-methionine and histone H3(1-31) peptide after 8 mins by scintillation counting
Protein arginine N-methyltransferase 6, sequence (Q96LA8 whole entry): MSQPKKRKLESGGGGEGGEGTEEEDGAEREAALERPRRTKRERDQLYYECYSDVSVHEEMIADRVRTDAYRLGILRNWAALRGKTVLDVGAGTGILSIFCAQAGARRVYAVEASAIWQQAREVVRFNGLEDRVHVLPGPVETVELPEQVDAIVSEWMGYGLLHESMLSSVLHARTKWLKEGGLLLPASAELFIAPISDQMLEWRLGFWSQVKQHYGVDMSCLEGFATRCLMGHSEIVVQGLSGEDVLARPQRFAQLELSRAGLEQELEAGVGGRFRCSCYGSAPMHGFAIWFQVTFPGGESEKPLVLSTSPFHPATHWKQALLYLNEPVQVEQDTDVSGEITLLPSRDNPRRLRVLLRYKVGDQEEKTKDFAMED

Protein arginine N-methyltransferase 1 (Homo sapiens), sequence (Q99873 whole entry, looked up): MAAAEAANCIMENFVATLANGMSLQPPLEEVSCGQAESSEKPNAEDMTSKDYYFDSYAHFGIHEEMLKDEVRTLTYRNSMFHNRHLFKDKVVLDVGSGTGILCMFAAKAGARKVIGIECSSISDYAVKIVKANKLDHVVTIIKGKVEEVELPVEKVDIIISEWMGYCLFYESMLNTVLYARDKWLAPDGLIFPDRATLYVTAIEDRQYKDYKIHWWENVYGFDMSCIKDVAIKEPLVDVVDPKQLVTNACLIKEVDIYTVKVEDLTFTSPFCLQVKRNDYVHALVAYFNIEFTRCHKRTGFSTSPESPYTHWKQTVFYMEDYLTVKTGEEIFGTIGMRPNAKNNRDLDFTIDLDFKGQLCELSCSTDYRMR
Protein arginine N-methyltransferase 5, sequence (O14744 whole entry): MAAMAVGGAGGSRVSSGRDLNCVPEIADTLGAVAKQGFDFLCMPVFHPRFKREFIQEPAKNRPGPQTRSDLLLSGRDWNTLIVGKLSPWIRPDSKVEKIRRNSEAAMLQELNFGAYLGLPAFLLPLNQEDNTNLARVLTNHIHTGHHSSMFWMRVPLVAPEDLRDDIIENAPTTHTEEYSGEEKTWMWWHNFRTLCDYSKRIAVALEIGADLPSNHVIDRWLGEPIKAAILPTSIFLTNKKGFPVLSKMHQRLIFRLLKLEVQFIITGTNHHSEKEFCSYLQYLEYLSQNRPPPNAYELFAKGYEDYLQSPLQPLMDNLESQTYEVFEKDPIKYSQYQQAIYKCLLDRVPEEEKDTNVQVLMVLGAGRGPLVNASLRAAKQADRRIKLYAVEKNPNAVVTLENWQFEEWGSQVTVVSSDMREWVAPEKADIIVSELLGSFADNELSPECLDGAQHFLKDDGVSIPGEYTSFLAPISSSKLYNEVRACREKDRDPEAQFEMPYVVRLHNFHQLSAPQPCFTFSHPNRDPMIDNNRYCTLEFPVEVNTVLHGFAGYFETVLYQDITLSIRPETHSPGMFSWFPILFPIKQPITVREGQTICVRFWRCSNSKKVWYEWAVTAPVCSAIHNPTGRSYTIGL
Protein arginine N-methyltransferase 3, sequence (O60678 whole entry): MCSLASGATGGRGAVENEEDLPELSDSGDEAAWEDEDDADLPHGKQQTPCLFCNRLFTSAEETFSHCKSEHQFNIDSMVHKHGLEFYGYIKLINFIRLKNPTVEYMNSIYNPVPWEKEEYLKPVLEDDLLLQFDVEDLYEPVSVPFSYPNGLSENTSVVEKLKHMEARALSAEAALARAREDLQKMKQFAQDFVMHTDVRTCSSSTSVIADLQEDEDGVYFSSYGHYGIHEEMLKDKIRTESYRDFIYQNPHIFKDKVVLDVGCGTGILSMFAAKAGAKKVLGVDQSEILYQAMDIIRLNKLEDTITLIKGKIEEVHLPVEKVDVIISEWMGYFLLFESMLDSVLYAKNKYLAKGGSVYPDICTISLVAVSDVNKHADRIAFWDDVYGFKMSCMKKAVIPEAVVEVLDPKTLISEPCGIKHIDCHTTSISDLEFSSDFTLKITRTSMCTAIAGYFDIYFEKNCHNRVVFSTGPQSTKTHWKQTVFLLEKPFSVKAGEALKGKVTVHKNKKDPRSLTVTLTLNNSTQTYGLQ

Activity [1]	IC50 [3]	Drug uptake [4]	Drug uptake [5]	Drug uptake [6]	Drug uptake [7]	Drug uptake [8]	inhibition [14]	IC50 [15]	IC50 [16]	SMILES	inhibition [2]	Activity (HeLa [9])	Activity (HeLa [10])	Activity (HeLa [11])	Activity (HeLa [12])	Activity (HeLa [13])
80%	–	–	–	–	–	–	–	–	–	CN1\C(=C/C=C(Cl)/C=C/C2=[N+](C)c3ccccc3C2(C)C)C(C)(C)c2ccccc21	–	–	–	–	–	–
–	9.1 µM	Dose-dependent effect	Active	Active	Active	Active	92%	8.3 µM	12.6 µM	CCn1/c(=C\C=C\C2=[N+](CC)c3cccc4cccc2c34)c2cccc3cccc1c32.[I-]	Active	Active	56.5%	23.6%	13.9%	Active
95%	–	–	–	–	–	–	–	–	–	COc1ccc2c(c1)C(C)(C)C(/C=C/C=C/C=C1\N(C)c3ccc(OC)cc3C1(C)C)=[N+]2C	–	–	–	–	–	–
